A short description of assay [1]: inhibitors of TNFa-induced NFkB p65 translocation, primary screen, imaging, HUVEC, MLSMR starter and 10KST1 sets (AID 438;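 active = inhibition above 20% together with a positive visual image hit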;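 also: compound added about 3h40 before a 20 min TNFalpha stimulation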;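 as to inhibition: signal is the nuclear over cytoplasmic p65 intensity ratio per well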). To be noted: HUVEC TNFa-induced p65 nuclear translocation; cell count: measured here: nuclei count (cytotoxicity indicator), at 2.08 µM; inhibition: at 2 µM, stronger effect = higher value, 0% TNFa-plus-vehicle, 100% no-TNFa wells.
A short description of assay [2]: inhibitors of mutant huntingtin aggregation, primary screen, imaging, exon1htt(103Q)mCFP cells, high-content imaging (AID 483;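 active = visual image review flags a hit and inhibition of aggregation exceeds 20%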;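 also: compound exposure lasted 3 days before fixation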;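 as to nuclei count: percent of the per-plate median nuclei count of sample wells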). To be noted: exon1htt(103Q)mCFP cell line, aggregate imaging, at 2 µM; inhibition of aggregation: stronger effect = higher value; nuclei count: measured here: cell count, toxicity.
Assay [3] is described as follows: inhibitors of E-selectin induction by TNFa, primary screen, imaging, HUVEC, immunofluorescence, MLSMR starter and 10KST1 sets (AID 487;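 active = visually confirmed hit in the image check and inhibition above 20%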;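 as to inhibition: signal is fraction of cell area covered by stained E-selectin grains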;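 as to nuclei count: 100% = median nuclei count of all wells on the same plate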). To be noted: HUVEC TNFalpha-induced E-selectin immunofluorescence imaging, at 2 µM; inhibition: stronger effect = higher value; nuclei count: measured here: cell number, toxicity.
The target of assay [4] is Voltage-gated potassium channel subunit beta-2 (Rattus norvegicus) (UniProt P62483). The experiment in a line: KvBeta enzyme negative modulators, primary screen, biochemical, NADPH fluorescence (AID 622;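 active = fluorescence slope higher than the sample average by over 3 SD, cut at about -0.22 in these data, passing the limit was not always enough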;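 also: slope of raw intensity against log time taken from 70 to 1610 s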). To be noted: recombinant KvBeta, 4-cyanobenzaldehyde reduction, at 10 µM, stronger effect = higher value.
Assay [5] shares this target. The experiment in a line: KvBeta positive modulators, primary screen, biochemical, NADPH fluorescence (AID 623).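 Also: fluorescence intensity change per second fitted from 20 to 320 s.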 To be noted: Recombinant KvBeta, NADPH fluorescence decrease slope, 10 min; at 10 µM; stronger effect = lower value.
The target of assay [6] is Muscarinic acetylcholine receptor M4 (Homo sapiens) (UniProt P08173). Description: compounds altering M4/GIRK thallium flux, either direction, primary screen, M4 allosteric agonist project, cell-based, HEK293 M4/GIRK, BTC-AM (AID 625;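 active = fluorescence slope after compound addition differing from the mean of all tested samples at 99.7% confidence, mostly higher but some lower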;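 also: thallium influx through GIRK channels coupled to M4 in HEK293 cells with BTC-AM dye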). To be noted: at 10 µM, actives lie on both sides. In short, it runs like this:
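Material: HEK293 cells with M4 receptor and GIRK channels; Times: cells overnight at 37 °C, BTC-AM loading 1 h, reads 2 min total; Technique: kinetic BTC-AM fluorescence sampled at 1 Hz, 10 s pre-addition baseline; Read-out basis: slope over 15–24 s of trace normalized to starting intensity; Controls: carbachol positive, DMSO negative.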

The nature of assay [7]: inhibitors of Sendai virus-induced IRF3 signaling, primary screen, TLR/RLR signaling modifier project, cell-based, Sendai virus stimulus, luciferase, 10K MLSCN set (AID 602276;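 active = inhibition at or above 50% at 10 µM; inactive = inhibition below 50%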;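 also: firefly luciferase from ISG56 promoter only with Renilla not read in this screen; 0% = Sendai virus plus DMSO and 100% = medium plus DMSO without virus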). To be noted: HEK293 RL24 IRF3 luciferase reporter, at 10 µM, stronger effect = higher value.
The nature of assay [8]: inhibitors of poly I:C-induced TLR3 signaling, primary screen, cell-based, poly I:C stimulus, luciferase, 10K MLSCN set (AID 602277;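 active = inhibition of the reporter signal at or above 50%; inactive = inhibition below 50%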). To be noted: HEK293-TLR3 RL24 IRF3 luciferase reporter, at 10 µM, stronger effect = higher value. For orientation: Reporter assays use an easily measured gene product as a stand-in for the process of interest.

Activity calls are given as the source filed them.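 The calls were made as follows, unless noted: active = NADPH fluorescence slope more negative than the mean of all samples by about 3 SD, 99.7% confidence; inactive = the rest.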

Chain of Muscarinic acetylcholine receptor M4 (Homo sapiens) (P08173 whole entry, looked up): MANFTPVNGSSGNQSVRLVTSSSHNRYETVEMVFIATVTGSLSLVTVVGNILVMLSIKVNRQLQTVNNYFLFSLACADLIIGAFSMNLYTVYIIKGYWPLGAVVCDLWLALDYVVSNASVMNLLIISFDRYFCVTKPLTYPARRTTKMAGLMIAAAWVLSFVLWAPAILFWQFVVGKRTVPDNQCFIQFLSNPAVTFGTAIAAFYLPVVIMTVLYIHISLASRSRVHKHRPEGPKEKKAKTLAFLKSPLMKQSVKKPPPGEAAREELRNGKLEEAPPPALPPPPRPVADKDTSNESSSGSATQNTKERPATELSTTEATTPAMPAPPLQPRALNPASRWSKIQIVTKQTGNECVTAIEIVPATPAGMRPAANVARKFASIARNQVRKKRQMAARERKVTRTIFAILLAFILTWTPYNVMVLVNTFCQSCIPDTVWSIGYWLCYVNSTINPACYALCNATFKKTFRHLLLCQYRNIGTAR
Chain of Voltage-gated potassium channel subunit beta-2 (Rattus norvegicus) (P62483 whole entry, looked up): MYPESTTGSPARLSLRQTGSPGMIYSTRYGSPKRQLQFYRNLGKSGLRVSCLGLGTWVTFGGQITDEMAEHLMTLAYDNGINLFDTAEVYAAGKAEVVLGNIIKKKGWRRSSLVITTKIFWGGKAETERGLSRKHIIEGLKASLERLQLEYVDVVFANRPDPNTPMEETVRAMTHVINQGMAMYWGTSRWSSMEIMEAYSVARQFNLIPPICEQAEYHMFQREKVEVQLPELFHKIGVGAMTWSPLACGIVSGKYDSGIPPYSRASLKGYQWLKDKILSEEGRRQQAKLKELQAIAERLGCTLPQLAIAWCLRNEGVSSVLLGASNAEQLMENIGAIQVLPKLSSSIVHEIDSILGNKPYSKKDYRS

Usually inhibition stands for the relative decrease from the control value, in per cent. As to `CC(=O)Nc1ccc2nc(-c3cccnc3)[nH]c2c1`, in assay [1], the cell count is 435. Also, the inhibition in assay [1] is -3.2% (inactive); in assay [3] it was -9.3% (inactive); in assay [7], -7.23% (inactive); in assay [8], -16.4% (inactive). Also, the inhibition of aggregation in assay [2] was -1.8% (inactive). Moreover, the nuclei count in assay [2] amounted to 106%; in assay [3] it was 116%. The values for the fluorescence slope in assay [4] and in assay [6] were -0.571 (inactive) and 0.00606 (inactive), respectively. Further, the NADPH fluorescence slope in assay [5] was 1.8e-05 (inactive).
For the molecule `O=C(OCC#CCSc1nc2ccccc2o1)c1ccco1`, the cell count in assay [1] was determined as 541. Besides, the inhibition in assay [1] was 6.7% (inactive); in assay [3], -7.3% (inactive); in assay [7], -2.28% (inactive); in assay [8] it was -8.72% (inactive). In assay [2], the inhibition of aggregation was -4.7% (inactive). In addition, the nuclei count in assay [2] amounted to 111%; in assay [3], 116%. Moreover, the results for the fluorescence slope in assay [4] and in assay [6] were -0.405 (inactive) and 0.00568 (inactive), respectively. Also, the NADPH fluorescence slope in assay [5] was 1.4e-05 (inactive).
In the case of `COc1cc(S(=O)(=O)N2CCOCC2)ccc1NC(=O)COC(=O)c1ccccn1`, the cell count in assay [1] turned out to be 621. In addition, the inhibition is 11.9% (inactive) in assay [1], -45.4% (inactive) in assay [3], 11.7% (inactive) in assay [7] and 20.5% (inactive) in assay [8]. Besides, the inhibition of aggregation in assay [2] was -7.1% (inactive). Further, the nuclei count in assay [2] came to 126%; in assay [3] it was 101%. The fluorescence slope is -0.542 (inactive) in assay [4] and 0.00554 (inactive) in assay [6]. Further, the NADPH fluorescence slope in assay [5] was -2.5e-05 (inactive).
For the molecule `CC(C)(C)OC(=O)N1CCN(c2ccc(NC(=O)c3cc4ccccc4oc3=O)cc2)CC1`, the cell count in assay [1] is 409. Also, the inhibition in assay [1] was 4.4% (inactive); in assay [3], -52.6% (inactive); in assay [7] it was 16.2% (inactive); in assay [8], -11.3% (inactive). In assay [2], the inhibition of aggregation is -4.1% (inactive). Also, the nuclei count in assay [2] was found to be 110%; in assay [3], 107%. The fluorescence slope is -0.582 (inactive) in assay [4] and 0.0076 (inactive) in assay [6]. In addition, the NADPH fluorescence slope in assay [5] was -4.9e-05 (inactive).
For `CCCN(CCO)Cc1cccc(Br)c1`, the cell count in assay [1] turned out to be 492. Moreover, the inhibition in assay [1] is -1.1% (inactive); in assay [3], -109% (inactive); in assay [7] it was 14.5% (inactive); in assay [8], 19.3% (inactive). In assay [2], the inhibition of aggregation was 7.9% (inactive). The nuclei count in assay [2] is 93.6%; in assay [3], 109%. Further, the figures for the fluorescence slope in assay [4] and in assay [6] were -0.437 (inactive) and 0.00547 (inactive), respectively. The NADPH fluorescence slope in assay [5] was 2.5e-05 (inactive).
As for `O=C(CSc1ncccn1)c1ccccc1Br`, in assay [1], the cell count worked out at 483. The inhibition in assay [1] was 2.9% (inactive); in assay [3], 1.5% (inactive); in assay [7], -24.3% (inactive); in assay [8], -65.9% (inactive). Moreover, the inhibition of aggregation in assay [2] is 0.9% (inactive). The results for the nuclei count in assay [2] and in assay [3] were 114% and 103%, respectively. Besides, the fluorescence slope is -0.582 (inactive) in assay [4] and 0.00475 (inactive) in assay [6]. In addition, the NADPH fluorescence slope in assay [5] is -0.000119 (inactive).
For `Cc1cc(NC(=O)COc2cccc3cccnc23)no1`, the cell count in assay [1] is 465. Further, the inhibition in assay [1] was 2% (inactive); in assay [3], -67.8% (inactive); in assay [7], -7.48% (inactive); in assay [8], -15.6% (inactive). Besides, the inhibition of aggregation in assay [2] is 11.9% (inactive). The nuclei count in assay [2] worked out at 103%; in assay [3], 106%. In addition, the fluorescence slope is -0.385 (inactive) in assay [4] and 0.00637 (inactive) in assay [6]. The NADPH fluorescence slope in assay [5] is -2.5e-05 (inactive).
In the case of `CCOC(=O)NC(=O)CSc1nnc(C)s1`, the cell count in assay [1] stood at 804. The inhibition was 4.3% (inactive) in assay [1], -130% (inactive) in assay [3], 18.9% (inactive) in assay [7] and 17.5% (inactive) in assay [8]. For the same molecule, the inhibition of aggregation in assay [2] was -0.4% (inactive). Further, the results for the nuclei count in assay [2] and in assay [3] were 105% and 135%, respectively. Moreover, the results for the fluorescence slope in assay [4] and in assay [6] were -0.421 (inactive) and 0.00543 (inactive), respectively. Moreover, the NADPH fluorescence slope in assay [5] was -9.6e-06 (inactive).
Turning to `CCOc1ccccc1C(=O)NCCCn1ccnc1`, the cell count in assay [1] amounted to 469. Besides, the inhibition in assay [1] is 5.5% (inactive); in assay [3] it was -89.5% (inactive); in assay [7] it was 11.4% (inactive); in assay [8], 8.04% (inactive). Besides, the inhibition of aggregation in assay [2] is 6.9% (inactive). The nuclei count turned out to be 96.2% in assay [2] and 121% in assay [3]. Moreover, the fluorescence slope is -0.576 (inactive) in assay [4] and 0.00757 (inactive) in assay [6]. Further, in assay [5], the NADPH fluorescence slope is -6.1e-05 (inactive).

The values are drawn from PubChem BioAssay.
